Data published in PubChem BioAssay.
Inconclusive results are not listed.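 How the source made its calls, unless noted: active means RAM network inhibition above 8.4% in each of two replicates, 3 SD over the compound average; inconclusive means above 8.4% inhibition in only one replicate; inactive means 8.4% inhibition or less in each replicate.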

What was measured:
[1] = OD615 S. cerevisiae growth inhibition, permissive medium, pilot counter-assay, permissive growth control for S. cerevisiae lifespan shortening project (AID 705;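 active means growth inhibition above 25% in both replicates, a cutoff set 3 SD above the mean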); conditions: OD615, 24 h, at 10 µM, stronger effect = higher value
Outline: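 assay system = Saccharomyces cerevisiae strain carrying genetically modified DeaD replicative-lifespan system | medium = SC raffinose/galactose permissive medium | dosing = 10 µM single dose, 0.25% DMSO | schedule = 24 h compound exposure at 30 °C after 4 h pre-growth | measured by = OD at 615 nm | read-out basis = growth inhibition from lowered OD615 after 24 h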

[2] = Restrictive medium S. cerevisiae growth inhibition, OD615, pilot screen of yeast lifespan reduction project, restrictive growth control (AID 706;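 active means growth inhibition above a set limit, 3 SD over mean compound inhibition, in both replicates, cut at about 43% in these data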;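 further: modified DeaD lifespan yeast strain shifted to restrictive glucose medium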); conditions: OD615, 48 h, at 10 µM, stronger effect = higher value
Outline: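 Buffer or medium: CSMM-D glucose medium. Material: genetically modified Saccharomyces cerevisiae, DeaD replicative lifespan assay strain. Times: 48 h compound exposure at 30 °C. Measured by: optical density at 615 nm.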

[3] = viability gain of MRP-1-high H69AR cells under doxorubicin, pilot screen, MRP-1 activator project, CellTiter-Glo, duplicate (AID 807;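 active means viability increase at or above a cutoff of the median across tested compounds plus 3 SD, cut at about 8.5% in these data, passing the limit was not always enough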;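 further: compound pretreatment 18-22 h then 72 h combined with doxorubicin; 0% = doxorubicin alone and 100% = vehicle without doxorubicin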); conditions: H69AR viability with doxorubicin, CellTiter-Glo luminescence; at 10 µM; stronger effect = higher value
[4] = growth suppression of beta-catenin knockout HCT116, pilot screen, human colon tumor cells (AID 823;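 active means cell viability at or below a set limit in both duplicate runs, the limit being the all-compound median minus 4 SD, cut at about 23% in these data, passing the limit was not always enough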;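 further: 0% = wells killed by 20 µM Hyamine and 100% = untreated DMSO cell wells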); conditions: CellTiter-Glo, 60 h, at 10 µM, stronger effect = lower value
[5] = growth suppression of PTEN-deleted HCT116, pilot screen, cell-based, HCT116 clonal line, CellTiter-Glo (AID 824;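 active means viability at or below 27.92% in each of two runs, the all-compound median minus 4 SD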;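 further: 0% = 20 µM Hyamine control and 100% = vehicle cell control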); conditions: 60 h, at 10 µM, stronger effect = lower value
[6] = inhibitors of the yeast RAM network, pilot screen, dse1pr::URA3 reporter, 5-FOA selection (AID 869;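 active means inhibition over a set limit, the all-compound mean plus 3 SD, in both replicate runs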;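 further: 0% = DMSO wells with no growth and 100% = 10 µM 1-NA-PP1 with full growth; RAM network block rescues cells from 5-FOA so hits raise OD615 growth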); conditions: S. cerevisiae dse1pr::URA3 5-FOA growth, OD615, 2 d; at 10 µM; stronger effect = higher value; strain carries analog-sensitive mutant Cbk1 kinase
[7] = RAM signaling pathway blockade in yeast – S. cerevisiae, Pdr1DBD-CYC8 efflux-inhibited sensitized strain, primary screen (AID 1298);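 further: 0% = DMSO untreated cells without growth and 100% = 10 µM 1-NA-PP1 full growth; higher means more yeast growth rescued from 5-FOA killing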; conditions: S. cerevisiae cbk1-as DSE1-URA3 strain, 5-FOA growth OD615, 2 d; at 50 µM; stronger effect = higher value

COC(=O)c1ccc(N2CCOCC2)c(NC(=O)Nc2cccc(OC)c2)c1
inactive: growth inhibition [1] -14.5% | growth inhibition [2] -8.03% | viability increase [3] -5.3% | viability [4] 84.4% | viability [5] 77.1% | inhibition [6] 1.09% | RAM network inhibition [7] 5.95%

O=C(Nc1ccccc1Cl)c1ccc(S(=O)(=O)N2CCOCC2)cc1
inactive: growth inhibition [1] -11.5% | growth inhibition [2] -7.41% | viability increase [3] -0.1% | viability [4] 111% | viability [5] 99.4% | inhibition [6] 0.585% | RAM network inhibition [7] 2.05%

Cc1ccc2c(c1)N(CCCC(=O)NCCCN1CCCC1=O)C(=O)CO2
inactive: growth inhibition [1] -11.1% | growth inhibition [2] -13.3% | viability increase [3] -2.09% | viability [4] 98.2% | viability [5] 94% | inhibition [6] 1.64% | RAM network inhibition [7] 1.27%

CC(C)n1c(C(O)c2ccccc2)nc2ccccc21 (stereo unspecified)
inactive: growth inhibition [1] -5.87% | growth inhibition [2] -13.6% | viability increase [3] 0.37% | viability [4] 97.6% | viability [5] 88.1% | inhibition [6] 1.4% | RAM network inhibition [7] 4.24%

COc1ccc(C(=O)NCC(c2cccnc2)N2CCN(c3ccccc3)CC2)cc1OC (stereo unspecified)
inactive: growth inhibition [1] -5.73% | growth inhibition [2] 0.095% | viability increase [3] -2.1% | viability [4] 97.6% | viability [5] 93.1% | inhibition [6] 1.5% | RAM network inhibition [7] 2.74%

COC(=O)N1CC(C)N(C(=O)OC)CC1C (stereo unspecified)
inactive: growth inhibition [1] -8.79% | growth inhibition [2] 3.85% | viability increase [3] -2.14% | viability [4] 95.2% | viability [5] 95.6% | inhibition [6] 0.745% | RAM network inhibition [7] 6.61%

CCS(=O)(=O)N1CCN(Cc2nc3ccccc3c(=O)[nH]2)CC1
inactive: growth inhibition [1] -12.6% | growth inhibition [2] -14.4% | viability increase [3] 0.44% | viability [4] 97.5% | viability [5] 91.8% | inhibition [6] 1.33% | RAM network inhibition [7] 6.05%

CNC(=O)c1sc2nc(-c3ccc(OC)cc3)cn2c1C
inactive: growth inhibition [1] 3.27% | growth inhibition [2] 2.45% | viability increase [3] 1.57% | viability [4] 104% | viability [5] 106% | inhibition [6] 2% | RAM network inhibition [7] 0.64%

CC(=O)Nn1cc2c(=O)n(C)c(=O)n(C)c2c1
inactive: growth inhibition [1] -5.47% | growth inhibition [2] 1.6% | viability increase [3] 0.99% | viability [4] 98.3% | viability [5] 99.7% | inhibition [6] 1.68% | RAM network inhibition [7] 1.13%

O=C(C1CCCN(S(=O)(=O)c2ccccc2)C1)N1CCCCCC1 (stereo unspecified)
inactive: growth inhibition [1] -1.18% | growth inhibition [2] 0% | viability increase [3] -1.36% | viability [4] 79.6% | viability [5] 94.3% | inhibition [6] 1.79% | RAM network inhibition [7] 4.15%

O=C1Nc2ccc(S(=O)(=O)N3CCCC3C(=O)O)c3cccc1c23 (stereo unspecified)
inactive: growth inhibition [1] 1.8% | growth inhibition [2] -5.75% | viability increase [3] -2.22% | viability [4] 92.8% | viability [5] 96.8% | inhibition [6] 0.57% | RAM network inhibition [7] 0.21%

Cc1ccc(C2CC(c3cccc(Br)c3)n3nc(N)nc3N2)cc1 (stereo unspecified)
inactive: growth inhibition [1] 0.285% | growth inhibition [2] 22.3% | viability increase [3] -1.6% | viability [4] 68.2% | viability [5] 67.2% | inhibition [6] 1.82% | RAM network inhibition [7] 5.91%

Cc1ccc(N(CC(=O)NCc2cccnc2)S(C)(=O)=O)cc1C
inactive: growth inhibition [1] -8.32% | growth inhibition [2] -10.2% | viability increase [3] -2.97% | viability [4] 97.3% | viability [5] 98.8% | inhibition [6] 0.71% | RAM network inhibition [7] 2.28%

CC(=O)OCCn1c(=O)c2cc3c(=O)n(CCOC(C)=O)c(=O)c3cc2c1=O
inactive: growth inhibition [1] -7.22% | growth inhibition [2] -6.18% | viability increase [3] -0.09% | viability [4] 101% | viability [5] 98.3% | inhibition [6] 1.84% | RAM network inhibition [7] 1.25%

Cc1cccn2c(=O)c3cc(C#N)c(=NC(=O)c4ccccc4)n(Cc4ccco4)c3nc12
inactive: growth inhibition [1] -4.6% | growth inhibition [2] -12.7% | viability increase [3] -1.26% | viability [4] 72.7% | viability [5] 62.2% | inhibition [6] 1.75% | RAM network inhibition [7] 4.04%

CCCC(=O)N(Cc1cc2cc(C)ccc2[nH]c1=O)c1ccccc1OC
inactive: growth inhibition [1] 1.1% | growth inhibition [2] 1.19% | viability increase [3] -0.05% | viability [4] 80.7% | viability [5] 78% | inhibition [6] 1.04% | RAM network inhibition [7] 9.81%

Cc1ccc2[nH]c(=O)c3cc(C(=O)N(C)Cc4ccco4)sc3c2c1
inactive: growth inhibition [1] -11.6% | growth inhibition [2] -4.44% | viability increase [3] -5.5% | viability [4] 71.4% | viability [5] 67.5% | inhibition [6] -0.255% | RAM network inhibition [7] -1.79%

Cc1n[nH]c(C)c1S(=O)(=O)N(CC(=O)Nc1ccc2c(c1)OCCO2)c1ccc(C(C)C)cc1
inactive: growth inhibition [1] 2.8% | growth inhibition [2] 2.67% | viability increase [3] -5.15% | viability [4] 68.1% | viability [5] 63% | inhibition [6] -0.49% | RAM network inhibition [7] 3.78%

C=CCn1cnc2scc(-c3ccccc3)c2c1=O
inactive: growth inhibition [1] 2.71% | growth inhibition [2] 10.9% | viability increase [3] -1.68% | viability [4] 93.6% | viability [5] 84.2% | inhibition [6] 2.52% | RAM network inhibition [7] 0.21%

COc1cc(C2C(C(N)=O)=C(C)Nc3nc(CCCO)nn32)cc(OC)c1OC (stereo unspecified)
inactive: growth inhibition [1] -3.16% | growth inhibition [2] -9.14% | viability increase [3] -0.36% | viability [4] 101% | viability [5] 95% | inhibition [6] 0.785% | RAM network inhibition [7] 0.15%

Cc1ccc(NC(=O)CSc2nnc(Cc3cccn3C)n2-c2ccc(F)cc2)c(C)c1
inactive: growth inhibition [1] 4.68% | growth inhibition [2] 8.61% | viability increase [3] -3.99% | viability [4] 93.2% | viability [5] 81.2% | inhibition [6] 2.25% | RAM network inhibition [7] 2.03%

COc1ccccc1N=C(C)C1=C(O)CSC1=O
inactive: growth inhibition [1] -9.17% | growth inhibition [2] -5.92% | viability increase [3] -1.29% | viability [4] 99.6% | viability [5] 93.3% | inhibition [6] -0.17% | RAM network inhibition [7] 6.89%

Cc1ccc(CC2CC(=O)N(c3cc(C)on3)C2=O)cc1 (stereo unspecified)
inactive: growth inhibition [1] -17.8% | growth inhibition [2] -19.9% | viability increase [3] 0.79% | viability [4] 100% | viability [5] 94% | inhibition [6] 1.73% | RAM network inhibition [7] -0.79%
